Active and inactive are the calls of the source. The calls are words filed in the database; no cut-off is given here.
Columns and labels:
[1] = (§1) Antiarrhythmic activity in patient-derived hiPSC-CMs carrying LQT3 mutation assessed as cessation dose for cell beating; assay type: functional, Homo sapiens, iPSC-CM
[2] = Antiarrhythmic activity in patient-derived hiPSC-CMs carrying LQT3 mutation assessed as shortening of action potential duration; assay type: functional, Homo sapiens; settings: ipsc-cm
[3] = (§2) Antiarrhythmic activity in patient-derived hiPSC-CMs carrying LQT3 mutation assessed as fold shortening of action potential duration relative to control; assay type: functional, Homo sapiens, iPSC-CM
[4] = (§3) Antiarrhythmic activity in patient-derived hiPSC-CMs carrying LQT3 mutation assessed as shortening dose of action potential; assay type: functional, Homo sapiens, iPSC-CM
[5] = Antiarrhythmic activity in hiPSC-CMs assessed as cessation dose of cell beating; settings: human, ipsc-cm
[6] = Antiarrhythmic activity in hiPSC-CMs assessed as dose for induction of early after depolarizations; settings: human, ipsc-cm
[7] = Antiarrhythmic activity in hiPSC-CMs assessed as fold prolongation of action potential relative to control; settings: human, ipsc-cm
[8] = Inhibition of sodium channel (unknown origin) expressed in HEK cells assessed as reduction in late inward sodium current by automated patch clamp method; assay type: cell-based; settings: Homo sapiens, HEK293
[9] = Inhibition of sodium channel (unknown origin) expressed in HEK cells assessed as reduction in peak sodium current by automated patch clamp method; assay type: cell-based; settings: Homo sapiens, HEK293
[10] = Inhibition of potassium channel (unknown origin) expressed in CHO cells assessed as reduction in potassium current by automated patch clamp method; assay type: cell-based
Homo sapiens = species: Homo sapiens; test: Selectivity index, ratio of IC50 for potassium channel (unknown origin) expressed in CHO cells assessed as reduction in potassium current to IC50 for sodium channel (unknown origin) expressed in HEK cells assessed as reduction in late inward sodium current
[11] = Chemical stability in pH 7.4 phosphate buffer assessed as half life at 100 uM by RP-HPLC analysis; assay type: physicochemical
[12] = Chemical stability in pH 3 phosphate buffer assessed as half life at 100 uM by RP-HPLC analysis; assay type: physicochemical
[13] = Antiarrhythmic activity in hiPSC-CMs assessed as prolongation of action potential; parameters: species or system Homo sapiens, iPSC-CM
Cytochrome P450 3A4 = Cytochrome P450 3A4 (Homo sapiens, UniProt P08684); test: Drug metabolism assessed as human CYP3A4-mediated metabolism per ug protein; assay type: ADME; settings: recombinant enzyme
Cytochrome P450 3A5 = Cytochrome P450 3A5 (Homo sapiens, UniProt P20815); test: Drug metabolism assessed as human CYP3A5-mediated metabolism per ug protein; assay type: ADME; settings: recombinant enzyme
Cytochrome P450 2D6 = Cytochrome P450 2D6 (Homo sapiens, UniProt P10635); test: Drug metabolism assessed as human CYP2D6-mediated metabolism per ug protein; assay type: ADME; settings: recombinant enzyme
[14] = Potency index, ratio of mexiletine EC50 to test compound EC50 for antiarrhythmic activity in hiPSC-CMs expressing LQT3 mutation assessed as shortening of action potential duration; assay type: functional, Homo sapiens, iPSC-CM
iPSC-CM [15] = test: as §1; assay type: functional; settings: Homo sapiens
[16] = Metabolic stability in human liver S9 fraction assessed as compound remaining at 50 uM after 1 hr by HPLC method; assay type: ADME, subcellular; settings: read-out: Stabilty
Summary of the method: (§4)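 Human liver microsomes (0.4–0.5 mg protein) or S-9 (1 mg) with 50 μM compound in 50 mM potassium phosphate pH 7.4 plus NADPH-generating system, 37 °C shaking for 0, 7, 15, 30, 60 min; stopped with cold acetonitrile; HPLC C18, isocratic water/acetonitrile with 0.05% TFA, UV 275.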

[17] = Metabolic stability in human liver microsomes assessed as compound remaining at 50 uM after 1 hr by HPLC method; assay type: ADME, Microsome; settings: read-out: Stabilty; summary of the method: as §4
iPSC-CM [18] = test: as §2; assay type: functional; settings: Homo sapiens
iPSC-CM [19] = test: as §3; assay type: functional; settings: Homo sapiens
[20] = Metabolic stability in human liver microsomes assessed as half life at 50 uM measured upto 60 mins by HPLC method; assay type: ADME, Microsome; summary of the method: as §4
[21] = Tmax in Sprague-Dawley rat at 5 mg/kg, iv measured upto 25 hrs by LCMS analysis; assay type: ADME, organism-based; settings: in vivo
[22] = Tmax in Sprague-Dawley rat at 25 mg/kg, po measured upto 25 hrs by LCMS analysis; assay type: ADME, organism-based; settings: in vivo
[23] = Cmax in Sprague-Dawley rat at 5 mg/kg, iv measured upto 25 hrs by LCMS analysis; assay type: ADME, organism-based; parameters: route intravenous, dose 5 mg/kg, time <=25; settings: in vivo
[24] = Cmax in Sprague-Dawley rat at 25 mg/kg, po measured upto 25 hrs by LCMS analysis; assay type: ADME, organism-based; parameters: route oral, dose 25 mg/kg, time <=25; settings: in vivo
[25] = AUC in Sprague-Dawley rat at 5 mg/kg, iv measured upto 25 hrs by LCMS analysis; assay type: ADME, organism-based; parameters: route intravenous, dose 5 mg/kg, time <=25; settings: in vivo
[26] = AUC in Sprague-Dawley rat at 25 mg/kg, po measured upto 25 hrs by LCMS analysis; assay type: ADME, organism-based; parameters: route oral, dose 25 mg/kg, time <=25; settings: in vivo
[27] = Half life in Sprague-Dawley rat at 5 mg/kg, iv measured upto 25 hrs by LCMS analysis; assay type: ADME, organism-based; settings: in vivo
[28] = Half life in Sprague-Dawley rat at 25 mg/kg, po measured upto 25 hrs by LCMS analysis; assay type: ADME, organism-based; settings: in vivo
[29] = Oral bioavailability in Sprague-Dawley rat at 25 mg/kg measured upto 25 hrs by LCMS analysis; assay type: ADME, organism-based; settings: in vivo
[30] = Homo sapiens, iPSC-CM, read-out: EC50

Sequence of Cytochrome P450 3A5 (P20815 whole entry): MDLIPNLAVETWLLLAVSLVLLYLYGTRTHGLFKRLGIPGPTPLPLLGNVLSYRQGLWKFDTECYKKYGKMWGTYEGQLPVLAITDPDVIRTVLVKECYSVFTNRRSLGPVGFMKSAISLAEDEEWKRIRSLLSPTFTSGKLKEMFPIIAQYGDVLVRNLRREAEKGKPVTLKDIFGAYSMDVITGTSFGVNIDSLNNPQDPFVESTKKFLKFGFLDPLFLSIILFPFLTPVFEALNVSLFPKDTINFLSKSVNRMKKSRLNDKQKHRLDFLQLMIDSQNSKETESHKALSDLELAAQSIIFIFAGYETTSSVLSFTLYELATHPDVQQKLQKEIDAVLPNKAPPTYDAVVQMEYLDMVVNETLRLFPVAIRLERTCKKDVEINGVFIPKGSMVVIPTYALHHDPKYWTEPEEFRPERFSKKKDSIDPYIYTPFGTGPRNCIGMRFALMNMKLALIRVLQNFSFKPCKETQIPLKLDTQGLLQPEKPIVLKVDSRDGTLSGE
Sequence of Cytochrome P450 2D6 (P10635 whole entry): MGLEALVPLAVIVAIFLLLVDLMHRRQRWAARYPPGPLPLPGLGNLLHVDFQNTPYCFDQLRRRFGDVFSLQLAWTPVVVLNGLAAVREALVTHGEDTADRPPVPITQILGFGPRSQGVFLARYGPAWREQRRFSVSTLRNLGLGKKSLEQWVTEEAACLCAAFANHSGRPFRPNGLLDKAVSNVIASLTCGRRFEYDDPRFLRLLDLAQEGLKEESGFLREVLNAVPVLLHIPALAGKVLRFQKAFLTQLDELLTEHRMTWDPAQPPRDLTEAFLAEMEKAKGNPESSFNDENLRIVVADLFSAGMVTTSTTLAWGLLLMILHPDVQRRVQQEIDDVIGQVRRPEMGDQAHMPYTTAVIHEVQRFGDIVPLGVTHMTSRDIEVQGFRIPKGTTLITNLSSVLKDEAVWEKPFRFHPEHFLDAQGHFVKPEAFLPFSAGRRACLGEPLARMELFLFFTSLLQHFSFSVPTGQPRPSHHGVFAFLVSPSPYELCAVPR
Sequence of Cytochrome P450 3A4 (P08684 whole entry): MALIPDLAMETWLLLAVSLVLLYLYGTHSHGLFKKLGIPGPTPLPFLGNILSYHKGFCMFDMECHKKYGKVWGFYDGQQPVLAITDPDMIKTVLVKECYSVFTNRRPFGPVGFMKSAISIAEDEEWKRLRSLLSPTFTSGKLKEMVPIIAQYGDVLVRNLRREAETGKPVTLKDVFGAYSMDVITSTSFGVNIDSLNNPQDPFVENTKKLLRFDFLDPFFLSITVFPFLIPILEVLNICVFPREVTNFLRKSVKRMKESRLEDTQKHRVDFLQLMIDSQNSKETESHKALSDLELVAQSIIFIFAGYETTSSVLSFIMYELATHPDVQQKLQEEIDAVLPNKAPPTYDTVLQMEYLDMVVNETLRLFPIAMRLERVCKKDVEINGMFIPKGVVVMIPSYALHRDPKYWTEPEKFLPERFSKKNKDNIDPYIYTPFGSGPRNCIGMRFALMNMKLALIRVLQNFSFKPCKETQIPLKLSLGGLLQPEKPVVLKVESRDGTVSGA

Row | SMILES | Activity [1] | EC50 [2] | fold change (FC) [3] | Activity [4] | Activity [5] | Activity [6] | IC50 [8] | IC50 [9] | IC50 [10] | Ratio IC50 (Homo sapiens) | EC50 ([2]; read-out: EC50) | EC50 ([13]; ipsc-cm) | Activity (iPSC-CM [15]) | Activity (iPSC-CM [19]) | further results
1 | Cl.OCCNC(COc1cc(C(F)(F)F)cc(C(F)(F)F)c1)c1ccccc1 (stereo not drawn) | 22 µM | Not Active | 1.5 | 7.4 µM | 66 µM | Not Active | 1.02 µM | 45.1 µM | 16.8 µM | 16.5 |  |  |  |  | Activity [7]: Not Active
2 | Cc1ccccc1OCC(N)c1ccccc1.Cl (racemic) |  |  |  |  |  |  |  |  |  |  |  |  |  |  | half-life at 100 µM [11]: > 30 days; half-life at 100 µM [12]: > 15 days
3 | Cc1cc(C)cc(OCC(N)c2ccccc2)c1.Cl (racemic) | 66 µM |  | 1.279 | 7.4 µM | 66 µM | Not Active | 0.2 µM | 20.1 µM | 6.2 µM | 31 | < 800 nM | Not Active |  |  | half-life at 100 µM [11]: > 30 days; Drug metabolism (Cytochrome P450 3A4): Metabolite_Notdetected; Drug metabolism (Cytochrome P450 3A5): Metabolite_Notdetected; Drug metabolism (Cytochrome P450 2D6): 6.9 pmol/min
4 | Cc1cccc(C)c1OCC(N)c1ccc(C(F)(F)F)cc1.Cl (stereo not drawn) | 66 µM |  | 1.48 | 22 µM | 66 µM | Not Active |  |  |  |  | 1400 nM | Not Active |  |  | Ratio EC50 [14]: 7
5 | Cc1cccc(C)c1OC[C@H](C)N [(S)-MEXILETINE] |  |  |  | 22 µM | Not Active | 200 µM |  | 128 µM | 54.3 µM |  | 800 nM |  | inactive |  | remaining at 1 h, 50 µM [16]: > 95%; remaining at 1 h, 50 µM [17]: > 95%
6 | COCCNC(COc1cc(C)cc(C)c1)c1ccccc1.Cl (stereo not drawn) | 200 µM | Not Active |  |  | 200 µM | Not Active | 0.753 µM | 38 µM | 5.1 µM | 6.8 |  |  |  | inactive | fold change (FC) (iPSC-CM [18]): inactive; Activity [7]: Not Active
7 | Cc1cccc(C)c1OCC(C)Nc1ccccc1.Cl (stereo not drawn) |  | Not Active |  |  | Not Active | Not Active |  |  |  |  |  | Not Active | inactive | inactive | 
8 | Cc1ccccc1OC[C@@H](N)c1ccccc1.Cl |  |  |  |  |  |  |  |  |  |  |  |  |  |  | remaining at 1 h, 50 µM [16]: > 95%; half-life at 50 µM [20]: 136 min
9 | CCNC(C)COc1c(C)cccc1C.Cl (stereo not drawn) |  | Not Active |  |  | Not Active | 133 µM |  |  |  |  |  |  | inactive | inactive | EC50 [13, 30]: 21.5 µM
10 | COc1ccc(C(N)COc2c(C)cccc2C)cc1.Cl (stereo not drawn) | 66 µM | Not Active | 1.425 | 7.4 µM | 66 µM | Not Active |  |  |  |  |  | Not Active |  |  | Ratio EC50 [14]: 7
11 | Cc1cc(C)cc(OCC(N)C2CC2)c1.Cl (stereo not drawn) | 200 µM |  | 1.15 | 22 µM | 200 µM | 66 µM | 10 µM | 76.8 µM | 45.8 µM | 4.6 | 2060 nM |  |  |  | fold change (FC) [7]: 2.12
12 | Cc1cccc(C)c1OC[C@@H](C)N [(R)-MEXILETINE] |  |  |  | 7.4 µM | Not Active | 200 µM |  | 129 µM | 84 µM |  | 960 nM |  | inactive |  | remaining at 1 h, 50 µM [16]: > 95%; remaining at 1 h, 50 µM [17]: > 95%
13 | CCNC(COc1cccc(C)c1C)c1ccccc1.Cl (stereo not drawn) | 22 µM | Not Active |  |  | 133 µM | Not Active |  |  |  |  |  |  |  | inactive | fold change (FC) (iPSC-CM [18]): inactive; Activity [7]: Not Active
14 | Cc1ccc(C(N)COc2c(C)cccc2C)cc1.Cl (stereo not drawn) | 66 µM | Not Active | 1.588 | 22 µM | 66 µM | Not Active |  |  |  |  |  | Not Active |  |  | Ratio EC50 [14]: 7
15 | Cc1cc(C)cc(OCC(C)N)c1.Cl (stereo not drawn) | 200 µM |  | 1.232 | 66 µM | Not Active | Not Active | 17.3 µM | 154 µM | 49.3 µM | 2.84 | 4500 nM |  |  |  | EC50 [13, 30]: 7.7 µM
16 | Cc1cccc(C)c1OCC(C)NCCc1ccccc1.Cl (stereo not drawn) | 7.4 µM | Not Active | 1.706 | 2.5 µM | 133 µM | 22 µM |  |  |  |  |  |  |  |  | EC50 [13, 30]: 2.5 µM; Ratio EC50 [14]: 28
17 | Cc1cccc(C)c1OCC(N)C1CC1.Cl (stereo not drawn) | 200 µM |  | 1.162 | 22 µM | Not Active | 66 µM | 7.4 µM | 130 µM | 30.1 µM | 4.1 | 800 nM |  |  |  | EC50 [13, 30]: 8 µM; fold change (FC) [7]: 2.805
18 | Cc1cccc(C)c1OCC(N)C(C)(C)C.Cl (stereo not drawn) | 22 µM |  | 1.182 | 2.5 µM | Not Active | 7.4 µM | 11.4 µM | 91.4 µM | 27.6 µM | 2.42 | < 800 nM | Not Active |  |  | 
19 | CCCNC(COc1cccc(C)c1C)c1ccccc1.Cl (stereo not drawn) | 133 µM | Not Active |  |  | Not Active | Not Active |  |  |  |  |  |  |  | inactive | fold change (FC) (iPSC-CM [18]): inactive; Activity [7]: Not Active
20 | COc1ccccc1OCC(C)N.Cl (stereo not drawn) |  | Not Active |  |  | Not Active | 133 µM |  |  |  |  |  |  | inactive | inactive | fold change (FC) (iPSC-CM [18]): inactive; EC50 [13, 30]: 97.8 µM
21 | Cc1cccc(C)c1OCC(C)N (stereo not drawn) [MEXILETINE] |  |  |  | 22 µM | Not Active | 200 µM |  |  | 53.7 µM |  | 1800 nM |  | inactive |  | EC50 [13, 30]: 20.4 µM; Tmax [21]: 10.2 min; Tmax [22]: 1 h; Cmax [23]: 289 ng/mL; Cmax [24]: 167 ng/mL; AUC [25]: 447 ng·h/mL; AUC [26]: 839 ng·h/mL; t1/2 [27]: 10.6 h; t1/2 [28]: 11 h; bioavailability [29]: 37%; Drug metabolism (Cytochrome P450 3A4): 46.2 pmol/min; Drug metabolism (Cytochrome P450 3A5): 48.8 pmol/min; Drug metabolism (Cytochrome P450 2D6): 6 pmol/min
22 | CC(=O)NC(C)COc1c(C)cccc1C.Cl (stereo not drawn) |  | Not Active |  |  | Not Active | Not Active |  |  |  |  |  | Not Active | inactive | inactive | fold change (FC) (iPSC-CM [18]): inactive
23 | Cc1cccc(C)c1OCC(C)NC(=O)c1ccccc1.Cl (stereo not drawn) | 133 µM |  | 1.45 | 66 µM | 66 µM | Not Active |  |  |  |  | 133000 nM | Not Active |  |  | Ratio EC50 [14]: 9

From ChEMBL document CHEMBL4808187, “Antiarrhythmic Hit to Lead Refinement in a Dish Using Patient-Derived iPSC Cardiomyocytes” (J Med Chem, 2021)
